The source made the active and inactive calls. The calls are words filed in the database; no cut-off is given here.
Columns and labels:
[1] = biological target: T1, D(4) dopamine receptor (Homo sapiens) (UniProt P21917); test: Antagonist activity at D4 receptor (unknown origin)
T1 sequence (whole entry): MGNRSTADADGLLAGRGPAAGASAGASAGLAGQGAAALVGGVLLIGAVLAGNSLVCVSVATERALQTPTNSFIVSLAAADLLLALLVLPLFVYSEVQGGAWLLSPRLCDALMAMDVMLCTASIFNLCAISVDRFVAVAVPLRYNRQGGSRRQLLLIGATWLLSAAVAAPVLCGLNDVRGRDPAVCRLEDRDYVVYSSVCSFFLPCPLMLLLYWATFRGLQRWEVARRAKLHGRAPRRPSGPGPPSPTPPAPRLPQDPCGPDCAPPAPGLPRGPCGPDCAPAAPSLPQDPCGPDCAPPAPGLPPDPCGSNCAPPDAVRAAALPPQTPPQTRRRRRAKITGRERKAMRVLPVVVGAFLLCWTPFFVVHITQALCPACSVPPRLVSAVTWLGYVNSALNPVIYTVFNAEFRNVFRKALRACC

[2] = biological target: Free fatty acid receptor 1 (Homo sapiens) (UniProt O14842); test: Agonist activity at GPR40 (unknown origin) expressed in HEK293 cells harboring luc2P/NFAT-RE plasmid at 10 uM after 6 to 8 hrs by luciferase reporter gene assay; type: cell-based
How it was run: (§1)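 NFAT-RE luciferase assay in HEK293T cells transiently co-transfected with luc2P/NFAT-RE plasmid and receptor plasmid. Cells plated in DMEM and incubated overnight at 37 °C, 5% CO₂. Compounds and reference ligands applied for 6-8 h. Luciferase read after adding Bright-Glo substrate (1 mg/ml final).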

Mus musculus [3] = test: Anorexic effect in 12 hrs fasted db/db-induced obese C57BL/6J mouse model assessed as reduction in cumulative food intake at 20 mg/kg, po pretreated for 30 mins followed by food addition measured after 4 hrs in presence of histidine decarboxylase inhibitor alpha-MDLH; type: functional, organism-based
How it was run: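 Mice starved 12 h (8:00 am to 8:00 pm) with water available, then housed singly. Compound given orally in 5% gum acacia in normal saline; vehicle group received the same. Cumulative food intake measured over 4 h of the night phase (9:00 pm to 1:00 am), starting 30 min after dosing. Antagonism arms: imitet 5 mg/kg i.p. 30 min before compound, or α-methyl-DL-histidine 20 mg/kg i.p. 2 h before.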

Mus musculus [4] = test: Anti-obesity activity in high fat diet-induced obese C57BL/6J mouse model assessed as change in blood total cholesterol level at 10 to 20 mg/kg, po measured after 6 weeks; type: functional, organism-based
How it was run: (§2)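 At the end of treatment (six weeks HFD, four weeks db/db), mice euthanized with avertin 350 mg/kg. Blood taken by cardiac puncture into 3.8% sodium citrate. Plasma separated at 4000 rpm and stored at -80 °C. TG, TC, HDLc and LDLc measured on a bio-analyzer.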

[5] = biological target: T1, D(4) dopamine receptor (Homo sapiens); test: Agonist activity at D4 receptor (unknown origin)
[6] = biological target: D(2) dopamine receptor (Homo sapiens) (UniProt P14416); test: Agonist activity at Gi-coupled D2 receptor (unknown origin) expressed in HEK293T cells assessed as inhibition of forskolin-stimulated cAMP accumulation preincubated for 10 to 15 followed by forskolin-stimulation by Glo-sensor assay; type: functional, cell-based
[7] = Protein binding in C57BL/6J mouse plasma by equilibrium dialysis method; type: ADME, cell-free; conditions: read-out: PPB (converted)
How it was run: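 Plasma protein binding and unbound fraction in mouse brain tissue homogenate measured by equilibrium dialysis.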

[8] = biological target: D(3) dopamine receptor (Homo sapiens) (UniProt P35462); test: Agonist activity at D3 receptor (unknown origin)
[9] = Apparent clearance in C57BL/6J mouse serum at 20 mg/kg, po by LC-MS/MS analysis; type: ADME, organism-based
How it was run: (§3)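 Male C57BL/6J mice (6-8 weeks, 20 ± 5 g) fasted overnight (12-16 h) got a single 20 mg/kg oral dose as 2.5 mg/mL suspension in 1% w/v gum acacia; n=5 per time point. Serum and brain (PBS homogenate 1:6 w/v) sampled up to 24 h. Parent and demethylated metabolite quantified by LC-MS/MS after liquid-liquid extraction (C18, MRM, phenacetin internal standard; linear 0.25-200 ng/mL). Two-compartment open model fit.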

Mus musculus [10] = test: Anti-obesity activity in 16 hrs fasted db/db-induced obese […] mouse model assessed as reduction in body weight at 20 mg/kg, po measured after 4 weeks; type: functional, organism-based
Histamine H2 receptor = Histamine H2 receptor (Homo sapiens, UniProt P25021); test: Agonist activity at recombinant human Gs-coupled H2 receptor expressed in HEK293T cells assessed as inhibition of forskolin-stimulated cAMP accumulation preincubated for 10 to 15 followed by forskolin-stimulation by Glo-sensor assay; type: functional, cell-based
Mus musculus [11] = test: Anti-obesity activity in high fat diet-induced obese C57BL/6J mouse model assessed as change in LDL level at 10 to 20 mg/kg, po measured after 6 weeks; type: functional, organism-based; how it was run: as §2
[12] = Cmax in C57BL/6J mouse serum at 20 mg/kg, po by LC-MS/MS analysis; type: ADME, organism-based; design: dose 20 mg/kg, route oral; how it was run: as §3
[13] = fCmax in C57BL/6J mouse brain by equilibrium dialysis method; type: ADME, tissue-based
How it was run: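 Unbound brain level derived from brain concentration after 20 mg/kg oral dose, multiplied by unbound fraction from brain-homogenate equilibrium dialysis; given at Cmax and at 4 h.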

[14] = biological target: T2, 5-hydroxytryptamine receptor 2C (Homo sapiens) (UniProt P28335); test: Antagonist activity at 5HT2CR (unknown origin) expressed in HEK293 cells harboring luc2P/NFAT-RE plasmid at 10 uM after 6 to 8 hrs by luciferase reporter gene assay; type: cell-based; how it was run: as §1
T2 sequence (whole entry): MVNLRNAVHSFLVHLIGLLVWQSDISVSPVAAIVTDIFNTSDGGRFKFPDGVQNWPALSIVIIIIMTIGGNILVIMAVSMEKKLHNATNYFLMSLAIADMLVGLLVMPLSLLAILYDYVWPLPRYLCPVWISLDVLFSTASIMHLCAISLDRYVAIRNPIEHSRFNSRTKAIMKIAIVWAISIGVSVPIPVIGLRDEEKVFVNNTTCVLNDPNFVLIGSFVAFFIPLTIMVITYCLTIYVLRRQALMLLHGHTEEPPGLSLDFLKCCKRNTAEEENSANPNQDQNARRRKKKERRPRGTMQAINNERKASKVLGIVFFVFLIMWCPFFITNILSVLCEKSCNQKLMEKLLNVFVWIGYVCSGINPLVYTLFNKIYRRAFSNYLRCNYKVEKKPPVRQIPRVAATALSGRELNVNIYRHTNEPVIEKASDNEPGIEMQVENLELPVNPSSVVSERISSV

[15] = Tmax in C57BL/6J mouse brain at 20 mg/kg, po by LC-MS/MS analysis; type: ADME, organism-based; how it was run: as §3
[16] = biological target: Voltage-gated inwardly rectifying potassium channel KCNH2 (Homo sapiens, UniProt Q12809); test: Inhibition of tracer Red binding to human ERG expressed in membranes up to 10 uM after 3 hrs by fluorescence polarization assay
[17] = biological target: D(3) dopamine receptor (Homo sapiens) (UniProt P35462); test: Antagonist activity at D3 receptor (unknown origin)

D(3) dopamine receptor (Homo sapiens), sequence (P35462 whole entry): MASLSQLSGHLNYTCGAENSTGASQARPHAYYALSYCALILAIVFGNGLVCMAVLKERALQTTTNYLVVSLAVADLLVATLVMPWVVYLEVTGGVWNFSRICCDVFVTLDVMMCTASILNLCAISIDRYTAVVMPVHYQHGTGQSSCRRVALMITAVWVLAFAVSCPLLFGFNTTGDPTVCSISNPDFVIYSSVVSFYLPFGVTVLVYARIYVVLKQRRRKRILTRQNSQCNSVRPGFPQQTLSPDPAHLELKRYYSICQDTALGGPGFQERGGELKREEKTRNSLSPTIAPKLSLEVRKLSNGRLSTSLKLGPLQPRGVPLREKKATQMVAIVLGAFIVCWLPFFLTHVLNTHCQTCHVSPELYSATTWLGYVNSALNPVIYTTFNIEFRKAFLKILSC
Histamine H2 receptor, sequence (P25021 whole entry): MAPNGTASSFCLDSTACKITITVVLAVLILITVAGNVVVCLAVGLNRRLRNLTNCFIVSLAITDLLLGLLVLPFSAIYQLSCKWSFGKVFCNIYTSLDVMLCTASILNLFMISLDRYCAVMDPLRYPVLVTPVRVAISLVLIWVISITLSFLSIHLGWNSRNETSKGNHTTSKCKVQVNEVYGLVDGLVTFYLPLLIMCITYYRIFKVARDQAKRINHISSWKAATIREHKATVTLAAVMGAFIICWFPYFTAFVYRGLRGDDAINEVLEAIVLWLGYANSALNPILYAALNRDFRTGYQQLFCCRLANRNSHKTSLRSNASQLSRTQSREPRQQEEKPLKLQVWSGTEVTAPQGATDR
Voltage-gated inwardly rectifying potassium channel KCNH2, sequence (Q12809 whole entry): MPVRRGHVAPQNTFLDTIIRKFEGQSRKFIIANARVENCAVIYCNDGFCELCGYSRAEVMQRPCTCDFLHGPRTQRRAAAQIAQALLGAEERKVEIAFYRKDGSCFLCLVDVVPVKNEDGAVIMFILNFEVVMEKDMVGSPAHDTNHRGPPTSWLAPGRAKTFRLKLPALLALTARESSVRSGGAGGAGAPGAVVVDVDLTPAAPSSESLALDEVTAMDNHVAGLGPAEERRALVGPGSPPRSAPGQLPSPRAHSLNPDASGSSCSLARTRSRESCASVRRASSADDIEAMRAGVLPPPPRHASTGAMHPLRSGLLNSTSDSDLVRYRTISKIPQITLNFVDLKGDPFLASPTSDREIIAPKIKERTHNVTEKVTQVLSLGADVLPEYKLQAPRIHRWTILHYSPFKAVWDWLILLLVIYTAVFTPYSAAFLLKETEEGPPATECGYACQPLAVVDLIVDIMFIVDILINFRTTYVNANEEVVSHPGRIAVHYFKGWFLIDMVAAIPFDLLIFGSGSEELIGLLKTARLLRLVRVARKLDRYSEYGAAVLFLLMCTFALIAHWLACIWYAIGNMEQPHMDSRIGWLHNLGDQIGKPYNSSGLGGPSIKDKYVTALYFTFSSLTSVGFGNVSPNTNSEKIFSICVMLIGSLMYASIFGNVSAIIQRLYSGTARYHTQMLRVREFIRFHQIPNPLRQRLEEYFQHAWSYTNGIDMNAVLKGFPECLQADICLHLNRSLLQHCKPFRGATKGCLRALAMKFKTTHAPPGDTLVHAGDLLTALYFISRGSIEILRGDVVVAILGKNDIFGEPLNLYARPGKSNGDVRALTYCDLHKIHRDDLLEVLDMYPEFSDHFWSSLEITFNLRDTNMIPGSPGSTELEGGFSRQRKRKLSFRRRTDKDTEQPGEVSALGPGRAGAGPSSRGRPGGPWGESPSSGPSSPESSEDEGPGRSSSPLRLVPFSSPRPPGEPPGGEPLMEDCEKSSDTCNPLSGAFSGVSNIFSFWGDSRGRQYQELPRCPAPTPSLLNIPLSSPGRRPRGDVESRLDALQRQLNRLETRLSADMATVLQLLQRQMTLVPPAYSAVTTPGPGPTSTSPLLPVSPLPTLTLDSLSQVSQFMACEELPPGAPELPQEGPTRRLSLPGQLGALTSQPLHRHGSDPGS
Free fatty acid receptor 1 (Homo sapiens), sequence (O14842 whole entry): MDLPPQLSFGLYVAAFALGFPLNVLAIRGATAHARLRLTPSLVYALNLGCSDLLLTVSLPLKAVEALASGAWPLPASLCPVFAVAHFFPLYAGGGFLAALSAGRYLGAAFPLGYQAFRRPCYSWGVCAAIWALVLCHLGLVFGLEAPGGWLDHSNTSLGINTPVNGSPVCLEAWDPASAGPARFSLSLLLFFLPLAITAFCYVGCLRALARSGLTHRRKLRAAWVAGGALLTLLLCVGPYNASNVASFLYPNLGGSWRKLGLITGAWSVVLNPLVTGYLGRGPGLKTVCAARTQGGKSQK
D(2) dopamine receptor (Homo sapiens), sequence (P14416 whole entry): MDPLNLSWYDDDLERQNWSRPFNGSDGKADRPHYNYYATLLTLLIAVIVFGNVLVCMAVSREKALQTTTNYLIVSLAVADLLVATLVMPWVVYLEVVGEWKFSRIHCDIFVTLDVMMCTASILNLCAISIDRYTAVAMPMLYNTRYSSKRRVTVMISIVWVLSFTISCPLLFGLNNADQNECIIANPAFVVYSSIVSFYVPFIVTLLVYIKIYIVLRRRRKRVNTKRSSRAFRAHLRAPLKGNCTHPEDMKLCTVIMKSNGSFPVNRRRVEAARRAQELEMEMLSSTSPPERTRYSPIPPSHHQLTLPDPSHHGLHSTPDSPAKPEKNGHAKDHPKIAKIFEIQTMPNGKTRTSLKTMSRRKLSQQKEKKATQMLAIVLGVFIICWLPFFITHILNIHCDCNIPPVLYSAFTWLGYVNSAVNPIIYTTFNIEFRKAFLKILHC

COc1ccc(-c2nc(N)nc3c2CCCC3C)cc1 (racemic)
inhibition [1]: inactive
Activity [2]: inactive
Activity (Mus musculus [3]): inactive
Activity (Mus musculus [4]): inactive
Activity [5]: inactive
inhibition [6]: inactive
fraction unbound [7]: 0.0424
Activity [8]: inactive
CL/F [9]: 172 mL/min/kg
Activity (Mus musculus [10]): Active
EC50 (Histamine H2 receptor): Not Active
INH (Histamine H2 receptor): > 10 µM
Activity (Mus musculus [11]): inactive
Cmax [12]: 3360 ng/mL
fCmax [13]: 334.7 nM
inhibition [14]: inactive
Tmax [15]: 30 min
inhibition (INH) [16]: Not Active
inhibition [17]: inactive

From ChEMBL document CHEMBL4393678, “Novel Tetrahydroquinazolinamines as Selective Histamine 3 Receptor Antagonists for the Treatment of Obesity” (J Med Chem, 2019)
